# From PubChem BioAssay
# An excerpt weighted towards active compounds, which were near 2.3% of everything screened.
# LMPTP inh = LMPTP phosphatase inhibitors, primary screen, biochemical, fluorescence intensity, uHTS; recombinant LMPTP-A, OMFP fluorogenic substrate; inhibition, % at 20 µM; actives 0.22% (n = 360,000);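 active = compounds that cut the enzyme signal by at least half of the control window in the single-dose screen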
#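 Test system: LMPTP-A, protein tyrosine phosphatase of low molecular weight; Input: 0.625 nM enzyme; Incubation: 50 min dark incubation at room temperature; Signal: endpoint fluorescence intensity from OMFP dephosphorylation; Read-out basis: % inhibition versus control wells.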
# STEP inh = STEP phosphatase inhibitors, primary screen, biochemical, fluorescence intensity, uHTS | recombinant STEP, OMFP fluorogenic substrate | Tyrosine-protein phosphatase non-receptor type 5 (Homo sapiens), P54829 | inhibition, % at 20 µM | actives 0.25% (n = 360,000);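 active = inhibition at 20 µM, scaled per plate between control wells, above about 37%, limit read from the data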
# Target sequence (P54829 whole entry, looked up): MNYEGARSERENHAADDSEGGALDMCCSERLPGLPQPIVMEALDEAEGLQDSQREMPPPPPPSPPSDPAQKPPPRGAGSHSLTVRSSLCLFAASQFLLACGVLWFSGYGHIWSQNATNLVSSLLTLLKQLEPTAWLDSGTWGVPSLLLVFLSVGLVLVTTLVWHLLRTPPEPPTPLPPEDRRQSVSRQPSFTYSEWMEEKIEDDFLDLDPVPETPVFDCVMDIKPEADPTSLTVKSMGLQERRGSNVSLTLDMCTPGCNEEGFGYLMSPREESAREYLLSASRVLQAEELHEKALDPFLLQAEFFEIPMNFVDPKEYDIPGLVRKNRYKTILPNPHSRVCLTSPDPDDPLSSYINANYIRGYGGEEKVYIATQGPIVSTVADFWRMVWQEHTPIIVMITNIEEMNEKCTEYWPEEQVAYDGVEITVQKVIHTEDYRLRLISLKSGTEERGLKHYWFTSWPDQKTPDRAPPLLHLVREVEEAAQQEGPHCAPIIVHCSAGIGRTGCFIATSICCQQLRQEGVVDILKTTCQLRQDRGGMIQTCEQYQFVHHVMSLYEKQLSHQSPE
#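 Material: STEP (striatal-enriched tyrosine phosphatase) enzyme, cell-free; Compound dosing: 20 µM single dose in 1% DMSO; Technique: fluorescence read at 480 nm ex / 540 nm em; Times: reaction 20 min, ambient temperature; Medium: 50 mM Bis-Tris pH 6.0 with 2.5 mM DTT and 0.005% Tween 20; Also added: OMFP at 25 µM.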
# NadD inh = inhibitors of S. aureus NadD, primary screen, biochemical, colorimetric, uHTS; Nicotinate-nucleotide adenylyltransferase NadD (Staphylococcus aureus N315); AID 602399, 2012; inhibition, % at 20 µM; purified NadD enzyme, colorimetric absorbance read-out; actives 0.78% (n = 360,000); in the data active = inhibition above about 26%
# SUMO1-SIM PPI = modulators of SUMO1 protein-protein interactions, primary screen, biochemical, uHTS | Small ubiquitin-related modifier 1 (Homo sapiens), P63165 | SUMO1 binding to a labelled peptide, TR-FRET, 1 h | inhibition, % at 20 µM | actives 0.33% (n = 360,000) | AID 602429, 2012; in the data active = inhibition above about 37%
# DNMT1 inh = human DNMT1 methyltransferase inhibitors, primary screen, biochemical, molecular beacon, fluorescence, HinP1I cleavage, uHTS | inhibition (reported as % activation of signal), % at 10 µM | actives 0.83% (n = 360,000); in the data active = inhibition above about 50%
# Scp-1 inhibitor = Scp-1 phosphatase inhibitors, primary screen, biochemical, colorimetric, uHTS; Carboxy-terminal domain RNA polymerase II polypeptide A small phosphatase 1 (Homo …; Recombinant Scp1, phosphopeptide, malachite green phosphate absorbance; inhibition, % at 20 µM; actives 0.88% (n = 340,000);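 active = inhibition above about 50% at 20 µM, limit read from the data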
#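 Material: truncated SCP-1 phosphatase (76-261aa) / Buffer or medium: 50 mM Tris acetate pH 5.5, 0.005% Tween-20, 10 mM MgCl2 / Compound dosing: one concentration, 20 µM, with 1.0% DMSO / Incubation: 45 min room-temperature reaction, 5 min colour, 30 min stabiliser / Detection: colorimetric free-phosphate detection, absorbance 630 nm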
# Numbers stand for hits; 0 = inactive; - = no result given.
SMILES,LMPTP inh,STEP inh,NadD inh,SUMO1-SIM PPI,DNMT1 inh,Scp-1 inhibitor
COCCC(C(=O)Oc1c(C(C)(C)C)cc(C)cc1C(C)(C)C)c1ccccc1 (centres undefined),0,0,0,0,0,0
COc1ccc(NS(=O)(=O)c2ccc(C(=O)NCC3(N4CCOCC4)CCCCC3)cc2)cc1,0,0,0,40,0,0
CCOC(=O)N1CCN(C(=O)C2CC(=O)N(c3ccc(C)cc3)C2)CC1 (centres undefined),0,0,0,0,0,0
Cc1ccc2c(c1)N(C(=O)CCC(=O)NC1CCN(Cc3ccccc3)CC1)CC(C)O2 (centres undefined),0,0,0,0,0,0
O=C(CSc1nnc(C2CC2)n1CC1CCCO1)Nc1ccccc1Cl (centres undefined),0,0,0,0,0,0
C[C@H]1CCCCO[C@H](CN(C)S(=O)(=O)c2cn(C)cn2)[C@@H](C)CN([C@@H](C)CO)C(=O)c2cc(NS(=O)(=O)c3ccccc3)ccc2O1,0,0,0,0,0,-
CC1(Br)C(Sc2ccccc2[N+](=O)[O-])=Nc2ccccc21 (centres undefined),0,-,0,0,-,-
NCc1ccccc1CS(=O)(=O)N1CCOCC1,0,0,0,0,0,0
Cc1nnc(NC(=O)C2CC(=O)N(c3ccc4c(c3)OCCO4)C2)s1 (centres undefined),0,0,0,0,0,0
CC(C)NC(=O)C1(C)CN(S(C)(=O)=O)CC(=O)N1CCc1ccccc1 (centres undefined),0,-,-,0,-,-
Nc1ccc2nc3c(=O)n(CCc4ccccc4)c(=O)[nH]c3nc2c1,0,0,0,0,51,0
Cn1nnnc1SCC1=C(C(=O)O)N2C(=O)[C@@H](NC(=O)[C@H](O)c3ccccc3)[C@H]2SC1,0,0,0,0,88,90
NS(=O)(=O)c1ccc(-c2ccc(/C=C3\SC(=S)N(C4CCS(=O)(=O)C4)C3=O)o2)cc1 (centres undefined),0,0,35,0,0,0
CCCNC(=O)Cn1c(=O)/c(=C\c2ccc(-c3ccc([N+](=O)[O-])cc3)o2)s/c1=C\C(=O)C(C)(C)C,0,0,30,0,0,0
Cc1cc(C(=O)N/N=C/c2ccc(-c3ccc(C)c(Cl)c3)o2)n[nH]1,0,0,0,0,0,0
NC1=C(Br)C(=O)c2ncccc2C1=O,0,0,0,0,63,0
CCC(C)C(=O)OCC1(c2ccc(C)cc2OC(=O)C(C)C)CO1 (centres undefined),0,0,0,0,0,53
CCOC(=O)c1ccc(NC2=CC(=O)C(=O)c3ccccc32)cc1,0,0,47,41,56,0
COC(=O)c1cc(C)nc2c1C(=O)C(=O)C=C2N1CCOCC1,0,0,0,79,97,0
O=C(N/N=C/c1ccc(O)c(O)c1O)/C(=C/c1ccc([N+](=O)[O-])cc1)NC(=O)c1ccccc1,0,0,44,0,0,0
O=[N+]([O-])c1cccc(-c2nnc(-c3ccccc3F)o2)c1,0,0,0,0,0,0
CCOc1ccc(C2NCCc3cc(OC)c(OC)cc32)cc1OC (centres undefined),0,0,0,0,0,0
COc1ccc(NC(=O)C(C)N2C(=O)c3ccccc3S2(=O)=O)c(OC)c1 (centres undefined),0,0,0,0,0,0
Cn1c(CC(=O)NNC(=O)c2ccc(Cl)nc2)nc2ccccc21,0,0,0,0,0,0
CCCCCCCCN1C(=O)[C@H](CC(=O)NCc2ccc(C)o2)C[C@@]2(C(=O)OC)CCCCC=C12,0,-,0,0,-,-
SMILES,LMPTP inh,STEP inh,NadD inh,SUMO1-SIM PPI,DNMT1 inh,Scp-1 inhibitor
Cc1cc(N2CCC(C)CC2)nc2cccc(O)c12,62,0,0,0,0,0
Cc1ccc(NC(=O)CN2C(=O)N/C(=C/c3cccn3-c3ccc(C(=O)O)cc3)C2=O)cc1,50,97,0,49,107,93
COc1ccc(COC[C@H](C)[C@H](O)[C@@H](C)[C@H]2OC(=O)[C@@H]2C)cc1,0,0,0,38,0,0
Cc1ccccc1Sc1ccc(N)cn1,0,0,0,0,0,0
C/C(=N\NC(=O)C(=O)Nc1cc(C)ccc1C)c1ccncc1,0,0,0,0,0,0
CCO[C@H]1OC(C(=O)Nc2ccccc2)=C[C@@H](c2cn(C(C)=O)c3ccccc23)[C@@H]1CCCO,0,0,0,0,0,0
CCN(CC)CCCN=C1N[C@@H](c2cccc(F)c2)C(C(=O)OC)=C(C)N1Cc1ccccc1,0,0,0,0,0,103
CC(=O)c1ccc(-c2ccc(/C=C(/Sc3n[nH]c(C)n3)C(=O)O)o2)cc1,0,0,0,0,0,0
O=C1c2ccccc2C(=O)N1/N=C/c1ccc(O)c(O)c1O,68,0,0,0,0,0
COc1ccc(CC(=O)NNC(=O)c2cc(Cl)ccc2OC)cc1,0,0,0,0,0,0
N=C1S/C(=C\c2ccc(-c3ccccc3C(=O)O)o2)C(=O)N1c1ccc2c(c1)OCO2,0,0,0,0,0,53
CC(C)c1ccc2[nH]c(O)c(N=NC(=O)c3cccc(S(=O)(=O)Nc4ccc(Cl)cc4)c3)c2c1,0,0,37.1,0,0,0
CSc1cccc(NC(=S)NC(=O)CCc2ccccc2)c1,0,0,0,38,0,0
Cc1cc(N/N=C/c2ccc(O)cc2)c2cccc(C)c2n1,57,0,0,0,0,0
Cc1cc(C)c2nc(C)cc(N/N=C/c3ccc(O)cc3)c2c1,69,0,0,0,62,0
CCOC(=O)/C(C(=O)Nc1ccccc1Cl)=C1/NC(C)(C)Cc2ccccc21,0,0,0,0,0,0
CCNC(=O)N1CCCC(C(=O)c2ccc(C(F)(F)F)cc2)C1 (centres undefined),0,0,0,0,0,0
Cc1ccc(C)c(N(CC(=O)N/N=C/c2ccc(-c3ccc([N+](=O)[O-])cc3)o2)S(=O)(=O)c2ccccc2)c1,0,0,32,0,0,0
Cc1[nH]n(-c2nc(-c3ccc(Cl)cc3)cs2)c(=O)c1N=Nc1ccc(O)cc1,0,0,37,0,0,0
O=C1Nc2ccccc2-n2nnnc2C1N1CCN(C(=O)c2ccco2)CC1 (centres undefined),0,-,-,0,-,-
Cc1c(/C=C2\NC(=O)NC2=O)c2ccccc2n1C,0,0,0,0,0,0
COc1ccc(C2Nc3cccc4cccc(c34)N2)cc1,0,0,39,0,0,0
CC1=NN(c2nc(-c3ccccc3)cs2)C(=O)C1N=Nc1ccccc1 (centres undefined),0,0,0,0,0,0
Cc1ccccc1C(=O)N1CCc2cc(-c3nc(NC(=O)Cc4ccc5c(c4)OCO5)sc3C)ccc21,0,0,47,0,0,0
